For orientation: inhibition means the relative decrease from the control value, in per cent. A high value points to a strong effect. What is called IC50 is the concentration that inhibits the measured activity by half. Lower therefore signals greater potency.

Among the data in ChEMBL document CHEMBL1137103, “4-Acylamino-and 4-ureidobenzamides as melanin-concentrating hormone (MCH) receptor 1 antagonists” (Bioorg Med Chem Lett, 2004) are inhibition and IC50 values, retold here.

The nature of assay [1]: inhibitory activity against sodium channel (site 2) at 10 uM.
Assay [2] concerns the target Sigma non-opioid intracellular receptor 1 (Homo sapiens) (UniProt Q99720). Put plainly: Inhibitory activity against Opioid receptor sigma 1 at 10 uM.
For assay [3], the target named is T1, Melanin-concentrating hormone receptor 1 (Homo sapiens, UniProt Q99705). The experiment in a line: Antagonistic activity against human Melanin-concentrating hormone receptor 1 stably transfected CHO cells was determined using IP3 assay. The format is functional, cell-based. Put shortly:
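CHO whole cells expressing the human receptor, labelled with 5 µCi [3H]-myo-inositol in inositol-free culture medium. Phosphatidylinositol turnover stimulated by submaximal MCH in the presence of increasing ligand concentrations. Generated [3H]-inositol phosphates purified on anion-exchange resin; IC50 derived.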

The target in assay [4] is Sodium-dependent noradrenaline transporter (Homo sapiens) (UniProt P23975). The experiment in a line: Inhibitory activity against Norepinephrine transporter at 10 uM.
Chain of Sodium-dependent noradrenaline transporter (Homo sapiens) (P23975 whole entry): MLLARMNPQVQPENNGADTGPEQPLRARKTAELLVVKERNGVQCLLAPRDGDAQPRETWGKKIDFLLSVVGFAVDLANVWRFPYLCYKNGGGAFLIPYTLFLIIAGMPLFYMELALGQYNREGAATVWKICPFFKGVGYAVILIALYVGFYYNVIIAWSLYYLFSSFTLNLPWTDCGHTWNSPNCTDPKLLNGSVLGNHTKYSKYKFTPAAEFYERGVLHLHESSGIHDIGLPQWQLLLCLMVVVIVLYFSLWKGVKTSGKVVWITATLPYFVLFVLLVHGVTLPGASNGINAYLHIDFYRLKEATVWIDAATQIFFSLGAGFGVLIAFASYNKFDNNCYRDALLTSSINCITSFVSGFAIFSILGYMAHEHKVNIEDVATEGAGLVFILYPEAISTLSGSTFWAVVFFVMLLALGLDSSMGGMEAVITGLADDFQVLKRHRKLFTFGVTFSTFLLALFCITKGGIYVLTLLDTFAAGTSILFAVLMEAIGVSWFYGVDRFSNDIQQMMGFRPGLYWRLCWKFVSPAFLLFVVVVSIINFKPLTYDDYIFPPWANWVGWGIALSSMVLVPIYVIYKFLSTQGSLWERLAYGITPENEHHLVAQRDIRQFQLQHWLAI
Assay [5] addresses T1, Melanin-concentrating hormone receptor 1. Put plainly: Binding affinity against human Melanin-concentrating hormone receptor 1 stably transfected CHO cells was determined using scintillation proximity assay (SPA). The format is cell-based. In a few lines:
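Scintillation proximity binding with CHO membranes incubated with PEI-treated WGA-coupled PVT SPA beads and tracer over various test-compound concentrations. Nonspecific binding defined with 1 µM MCH; IC50 derived.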
For orientation: SPA uses beads or plates that emit light when radiolabelled molecules are held near them.

For assay [6] the target is unchanged. The experiment in a line: Binding affinity against human Melanin-concentrating hormone receptor 1 stably transfected CHO cells was determined using [125I]MCH as radioligand. The format is cell-based. Put shortly:
(§1)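 Whole-cell binding in CHO cells expressing the human receptor with [125I]-MCH tracer. Nonspecific binding defined with 1 µM MCH. IC50 values from displacement by various concentrations of test compound.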

In assay [7] the target is T2, Muscarinic acetylcholine receptor M2 (Homo sapiens) (UniProt P08172).
T2 sequence (whole entry): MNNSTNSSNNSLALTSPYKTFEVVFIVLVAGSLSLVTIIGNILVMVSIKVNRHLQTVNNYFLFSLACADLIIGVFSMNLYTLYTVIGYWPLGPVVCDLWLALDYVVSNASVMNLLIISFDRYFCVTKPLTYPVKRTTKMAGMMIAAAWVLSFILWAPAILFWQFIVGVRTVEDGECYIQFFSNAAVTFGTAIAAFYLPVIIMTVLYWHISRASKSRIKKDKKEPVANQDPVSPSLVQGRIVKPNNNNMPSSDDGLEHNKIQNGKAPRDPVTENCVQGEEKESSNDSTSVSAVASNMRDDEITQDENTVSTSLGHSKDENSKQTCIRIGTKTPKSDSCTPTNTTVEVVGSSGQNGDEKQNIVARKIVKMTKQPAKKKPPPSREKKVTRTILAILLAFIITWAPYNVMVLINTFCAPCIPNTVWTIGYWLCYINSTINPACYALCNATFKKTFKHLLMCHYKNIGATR
The experiment in a line: Inhibitory activity against Muscarinic acetylcholine receptor M2 at 10 uM.

A short description of assay [8]: Inhibitory activity against 5-hydroxytryptamine 2A receptor.
The target of assay [9] is D(1A) dopamine receptor (Homo sapiens) (UniProt P21728). The experiment in a line: Inhibitory activity against Dopamine receptor D1 at 10 uM.
Chain of D(1A) dopamine receptor (Homo sapiens) (P21728 whole entry): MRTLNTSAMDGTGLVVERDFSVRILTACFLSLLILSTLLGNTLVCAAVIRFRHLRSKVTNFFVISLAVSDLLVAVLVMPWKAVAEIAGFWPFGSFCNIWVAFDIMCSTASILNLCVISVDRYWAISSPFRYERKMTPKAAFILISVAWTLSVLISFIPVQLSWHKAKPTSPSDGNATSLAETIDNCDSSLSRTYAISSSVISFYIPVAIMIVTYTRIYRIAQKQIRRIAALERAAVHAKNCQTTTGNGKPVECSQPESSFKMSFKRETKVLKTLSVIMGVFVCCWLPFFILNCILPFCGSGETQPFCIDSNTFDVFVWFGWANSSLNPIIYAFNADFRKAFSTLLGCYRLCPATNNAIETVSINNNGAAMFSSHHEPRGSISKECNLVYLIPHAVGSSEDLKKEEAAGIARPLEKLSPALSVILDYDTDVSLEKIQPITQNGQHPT
A short description of assay [10]: Inhibitory activity against Dopamine transporter. Further details: species or system Homo sapiens.
For assay [11], the target named is T3, Muscarinic acetylcholine receptor M1 (Homo sapiens) (UniProt P11229).
T3 sequence (whole entry): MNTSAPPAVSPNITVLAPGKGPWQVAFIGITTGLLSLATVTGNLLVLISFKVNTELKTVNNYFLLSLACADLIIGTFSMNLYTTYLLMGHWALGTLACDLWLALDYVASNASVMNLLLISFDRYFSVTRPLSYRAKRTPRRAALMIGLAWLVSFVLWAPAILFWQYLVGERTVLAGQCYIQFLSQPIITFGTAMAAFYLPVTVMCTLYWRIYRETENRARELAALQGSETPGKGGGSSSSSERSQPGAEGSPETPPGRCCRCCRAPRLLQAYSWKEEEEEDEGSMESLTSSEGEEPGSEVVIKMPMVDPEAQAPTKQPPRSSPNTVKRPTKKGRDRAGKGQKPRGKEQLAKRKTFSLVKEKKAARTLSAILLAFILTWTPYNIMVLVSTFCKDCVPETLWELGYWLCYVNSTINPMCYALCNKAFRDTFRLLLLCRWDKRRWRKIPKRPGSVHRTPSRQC
Put plainly: Inhibitory activity against Muscarinic acetylcholine receptor M1 at 10 uM.

The nature of assay [12]: Inhibitory activity against 5-hydroxytryptamine 2C receptor.
Assay [13] has as its target D(2) dopamine receptor (Homo sapiens) (UniProt P14416). The experiment in a line: Inhibitory activity against Dopamine receptor D2 at 10 uM.
The target of assay [14] is Melanin-concentrating hormone receptor 2 (Homo sapiens, UniProt Q969V1). Put plainly: Binding affinity against human Melanin-concentrating hormone receptor 2 stably transfected CHO cells was determined using [125I]MCH as radioligand. The format is cell-based. In a few lines:
as §1

Assay [15] is described as follows: Inhibitory activity against Histamine H2 receptor.
Assay [16] concerns the target Mu-type opioid receptor (Homo sapiens) (UniProt P35372). The experiment in a line: Inhibitory activity against Opioid receptor mu 1 at 10 uM.
In assay [17] the target is T4, Adenosine receptor A3 (Homo sapiens) (UniProt P0DMS8).
T4 sequence (whole entry): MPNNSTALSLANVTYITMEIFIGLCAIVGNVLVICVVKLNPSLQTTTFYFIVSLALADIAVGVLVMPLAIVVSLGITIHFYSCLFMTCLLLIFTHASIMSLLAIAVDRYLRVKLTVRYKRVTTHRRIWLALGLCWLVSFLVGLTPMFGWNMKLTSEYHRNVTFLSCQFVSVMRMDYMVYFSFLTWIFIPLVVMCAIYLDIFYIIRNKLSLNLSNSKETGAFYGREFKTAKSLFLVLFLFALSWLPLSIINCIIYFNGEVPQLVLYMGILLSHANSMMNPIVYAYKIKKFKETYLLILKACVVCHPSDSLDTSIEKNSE
The experiment in a line: Inhibitory activity against Adenosine A3 receptor at 10 uM.

SMILES strings stand for the structures.

T1 sequence (Q99705 whole entry): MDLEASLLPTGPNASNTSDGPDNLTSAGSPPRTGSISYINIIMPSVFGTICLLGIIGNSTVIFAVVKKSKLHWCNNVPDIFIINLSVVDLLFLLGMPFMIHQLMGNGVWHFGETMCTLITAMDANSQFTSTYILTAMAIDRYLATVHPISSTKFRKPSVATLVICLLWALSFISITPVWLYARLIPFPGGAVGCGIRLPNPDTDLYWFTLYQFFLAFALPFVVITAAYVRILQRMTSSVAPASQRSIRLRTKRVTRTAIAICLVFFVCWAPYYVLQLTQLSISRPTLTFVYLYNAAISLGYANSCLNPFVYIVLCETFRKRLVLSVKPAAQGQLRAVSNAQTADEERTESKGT
Chain of Sigma non-opioid intracellular receptor 1 (Homo sapiens) (Q99720 whole entry): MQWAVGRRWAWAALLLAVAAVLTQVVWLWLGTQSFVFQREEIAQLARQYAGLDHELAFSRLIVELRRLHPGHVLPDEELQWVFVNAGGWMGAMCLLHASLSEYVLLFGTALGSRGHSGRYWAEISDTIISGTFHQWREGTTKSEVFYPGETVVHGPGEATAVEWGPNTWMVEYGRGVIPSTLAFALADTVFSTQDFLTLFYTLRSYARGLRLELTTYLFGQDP
Chain of D(2) dopamine receptor (Homo sapiens) (P14416 whole entry): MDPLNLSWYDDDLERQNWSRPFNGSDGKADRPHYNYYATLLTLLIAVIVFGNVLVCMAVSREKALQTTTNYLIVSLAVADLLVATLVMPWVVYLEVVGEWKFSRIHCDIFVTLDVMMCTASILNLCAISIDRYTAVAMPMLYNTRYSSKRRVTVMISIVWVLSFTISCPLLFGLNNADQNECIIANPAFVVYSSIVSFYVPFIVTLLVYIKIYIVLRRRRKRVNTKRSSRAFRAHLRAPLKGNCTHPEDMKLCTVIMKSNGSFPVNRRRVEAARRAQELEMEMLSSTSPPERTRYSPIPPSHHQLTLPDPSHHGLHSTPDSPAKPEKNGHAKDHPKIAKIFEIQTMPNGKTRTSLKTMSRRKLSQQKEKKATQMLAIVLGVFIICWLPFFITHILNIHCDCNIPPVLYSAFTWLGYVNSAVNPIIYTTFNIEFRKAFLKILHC
Chain of Mu-type opioid receptor (Homo sapiens) (P35372 whole entry): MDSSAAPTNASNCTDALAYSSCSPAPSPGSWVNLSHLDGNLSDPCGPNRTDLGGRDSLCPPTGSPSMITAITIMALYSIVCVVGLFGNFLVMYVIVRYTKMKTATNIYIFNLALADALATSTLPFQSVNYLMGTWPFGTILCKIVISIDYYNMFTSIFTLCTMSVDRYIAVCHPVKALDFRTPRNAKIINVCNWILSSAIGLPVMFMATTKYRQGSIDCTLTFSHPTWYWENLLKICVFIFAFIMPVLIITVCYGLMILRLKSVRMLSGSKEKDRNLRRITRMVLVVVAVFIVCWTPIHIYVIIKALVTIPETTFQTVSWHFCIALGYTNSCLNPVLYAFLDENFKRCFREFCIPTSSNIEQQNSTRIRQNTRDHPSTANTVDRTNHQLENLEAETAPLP
Chain of Melanin-concentrating hormone receptor 2 (Q969V1 whole entry): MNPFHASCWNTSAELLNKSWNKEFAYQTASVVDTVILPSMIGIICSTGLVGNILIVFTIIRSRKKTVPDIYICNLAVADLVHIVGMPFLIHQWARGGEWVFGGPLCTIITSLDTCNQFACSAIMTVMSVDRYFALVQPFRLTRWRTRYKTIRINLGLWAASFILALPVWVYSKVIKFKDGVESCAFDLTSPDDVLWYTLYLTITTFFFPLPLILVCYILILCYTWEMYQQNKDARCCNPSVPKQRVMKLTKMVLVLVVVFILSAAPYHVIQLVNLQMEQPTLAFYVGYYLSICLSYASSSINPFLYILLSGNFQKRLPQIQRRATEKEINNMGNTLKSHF

Consider `CCN(CC)CCNC(=O)c1ccc(NC(=O)Nc2ccc(OC(F)(F)F)cc2)cc1OC`, for which the inhibition in assay [1] was found to be 76%; in assay [2] it was 65%; in [4], 67%; in [7], 46%; in assay [9], 78%; in assay [11], 72%. Also, the inhibition in assay [13] is 79%; in [16], 44%; in [17] it was 36%. Further, the half-inhibitory concentration (IC50) in [3] is 260 nM; in assay [5], 150 nM; in assay [6], 50 nM; in [8], 1300 nM; in assay [10], 6900 nM; in [12], 310 nM. The IC50 in assay [14] was greater than 100000 nM; in assay [15] it was 2200 nM.
